Assay [1] addresses T1, Ectonucleotide pyrophosphatase/phosphodiesterase family member 3 (Homo sapiens, UniProt O14638).
T1 sequence (O14638 whole entry): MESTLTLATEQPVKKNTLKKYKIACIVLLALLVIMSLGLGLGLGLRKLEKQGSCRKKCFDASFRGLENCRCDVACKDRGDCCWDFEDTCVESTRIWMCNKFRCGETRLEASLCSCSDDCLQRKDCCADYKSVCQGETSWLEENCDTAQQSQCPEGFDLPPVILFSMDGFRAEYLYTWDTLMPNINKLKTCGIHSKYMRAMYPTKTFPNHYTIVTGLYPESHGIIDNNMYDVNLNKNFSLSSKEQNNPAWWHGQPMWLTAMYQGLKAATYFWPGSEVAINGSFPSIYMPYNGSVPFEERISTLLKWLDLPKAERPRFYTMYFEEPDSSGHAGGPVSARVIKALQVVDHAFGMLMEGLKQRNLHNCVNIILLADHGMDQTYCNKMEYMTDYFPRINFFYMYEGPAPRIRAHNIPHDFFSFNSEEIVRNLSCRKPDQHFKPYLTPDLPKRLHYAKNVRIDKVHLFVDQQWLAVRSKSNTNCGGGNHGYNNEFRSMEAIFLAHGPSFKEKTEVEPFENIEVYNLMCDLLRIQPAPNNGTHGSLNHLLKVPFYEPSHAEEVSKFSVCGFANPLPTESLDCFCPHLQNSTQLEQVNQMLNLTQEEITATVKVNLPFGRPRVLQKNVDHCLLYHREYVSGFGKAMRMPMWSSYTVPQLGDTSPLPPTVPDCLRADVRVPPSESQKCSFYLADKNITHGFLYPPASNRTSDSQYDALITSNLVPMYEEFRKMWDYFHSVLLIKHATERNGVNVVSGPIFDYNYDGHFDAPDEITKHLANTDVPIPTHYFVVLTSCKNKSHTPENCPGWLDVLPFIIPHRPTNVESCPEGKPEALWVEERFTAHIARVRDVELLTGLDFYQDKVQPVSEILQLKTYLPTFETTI
The assay is described as follows: Inhibition of NPP3 (unknown origin) transfected in COS7 cells using pNP-TMP as substrate incubated for 35 mins by spectrophotometric method. Format: cell-based. The essentials: (§1)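 Human NPP1 or NPP3 expressed in COS-7 cells by plasmid/Lipofectamine transfection, harvested 48-72 h later. Membrane fractions prepared by sonication and 300 g centrifugation, stored with 7.5% glycerol; protein measured by Bradford. Assay buffer: 50 mM Tris-HCl, 5 mM MgCl2, 0.1 mM ZnCl2, pH 9.5. Triplicates ± S.E.M.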

Assay [2] deals with MCF7. In words: Antiproliferative activity against human MCF7 cells assessed as reduction in cell growth at 100 uM incubated for 24 hrs by MTT assay relative to control. Format: functional. For orientation: Tetrazolium assays rely on reduction of a dye to a coloured formazan, in cell work by metabolically active cells.
Assay [3] concerns MCF7. The assay is described as follows: Antiproliferative activity against human MCF7 cells assessed as reduction in cell growth at 10 uM incubated for 24 hrs by MTT assay relative to control. Format: functional. The essentials: (§2)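 MTT assay. Cells seeded at 4 × 10^4 per well and incubated overnight. Treated 24 h; DMSO served as negative control and doxorubicin as positive control. MTT dye 0.5 mg/mL added for 2 h at 37 °C, formazan dissolved in DMSO, absorbance read at 570 nm. Single-concentration screen at 10; dose-dependent dilutions gave IC50. WI-38 fibroblasts grown in DMEM with 10% FBS and 1% penicillin/streptomycin. Triplicate means ± S.E.M.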

For assay [4], the system named is HT-29. The assay is described as follows: Antiproliferative activity against human HT-29 cells assessed as reduction in cell growth at 10 uM incubated for 24 hrs by MTT assay relative to control. Format: functional. The essentials:
as §2

For assay [5], the target named is T2, Ectonucleotide pyrophosphatase/phosphodiesterase family member 1 (Homo sapiens) (UniProt P22413).
T2 sequence (whole entry): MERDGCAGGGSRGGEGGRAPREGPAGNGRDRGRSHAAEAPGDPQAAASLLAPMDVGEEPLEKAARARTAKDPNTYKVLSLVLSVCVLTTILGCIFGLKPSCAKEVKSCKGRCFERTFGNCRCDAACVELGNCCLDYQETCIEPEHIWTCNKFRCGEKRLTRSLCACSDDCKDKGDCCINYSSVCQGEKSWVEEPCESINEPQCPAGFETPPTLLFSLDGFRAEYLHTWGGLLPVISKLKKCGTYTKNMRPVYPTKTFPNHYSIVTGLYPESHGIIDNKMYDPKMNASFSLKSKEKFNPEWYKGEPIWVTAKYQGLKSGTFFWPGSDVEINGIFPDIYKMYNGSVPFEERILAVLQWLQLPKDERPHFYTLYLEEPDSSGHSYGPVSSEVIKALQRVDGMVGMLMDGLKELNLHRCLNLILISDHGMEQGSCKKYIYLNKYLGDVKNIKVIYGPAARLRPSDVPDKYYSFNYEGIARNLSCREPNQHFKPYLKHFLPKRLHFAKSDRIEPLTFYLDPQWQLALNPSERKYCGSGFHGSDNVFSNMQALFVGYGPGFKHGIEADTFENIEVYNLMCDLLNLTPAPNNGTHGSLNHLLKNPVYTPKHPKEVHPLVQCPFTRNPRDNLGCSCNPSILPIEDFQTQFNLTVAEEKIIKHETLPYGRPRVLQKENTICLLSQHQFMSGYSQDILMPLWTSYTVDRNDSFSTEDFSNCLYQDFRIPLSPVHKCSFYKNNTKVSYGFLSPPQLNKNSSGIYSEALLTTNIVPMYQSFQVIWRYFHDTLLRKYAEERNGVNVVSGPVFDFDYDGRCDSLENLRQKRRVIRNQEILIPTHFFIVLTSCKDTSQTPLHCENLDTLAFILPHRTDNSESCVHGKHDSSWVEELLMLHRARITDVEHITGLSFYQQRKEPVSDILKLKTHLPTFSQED
The assay is described as follows: Inhibition of human NPP1 transfected in COS7 cells at 100 uM using pNP-TMP as substrate incubated for 35 mins relative to control. Format: cell-based. Put shortly:
as §1

The target in assay [6] is T3, Ectonucleotide pyrophosphatase/phosphodiesterase family member 3 (Homo sapiens) (UniProt O14638).
T3 sequence (whole entry): T1 sequence (O14638 whole entry)
The assay is described as follows: Inhibition of human NPP3 transfected in COS7 cells at 100 uM using pNP-TMP as substrate incubated for 35 mins relative to control. Format: cell-based. The essentials:
as §1

Assay [7] concerns the target T4, Ectonucleotide pyrophosphatase/phosphodiesterase family member 1 (Homo sapiens, UniProt P22413).
T4 sequence (P22413 whole entry): T2 sequence (whole entry)
The assay is described as follows: Inhibition of human NPP1 transfected in COS7 cells using pNP-TMP as substrate incubated for 35 mins. Format: cell-based.

Assay [8] deals with T1, Ectonucleotide pyrophosphatase/phosphodiesterase family member 3. In words: Inhibition of human NPP3 transfected in COS7 cells using pNP-TMP as substrate incubated for 35 mins. Format: cell-based.
Assay [9] deals with HT-29. The assay is described as follows: Antiproliferative activity against human HT-29 cells assessed as reduction in cell growth incubated for 24 hrs by MTT assay. The settings on record: HT-29, 24 h. Format: functional, cell-based. The essentials:
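HT-29 colon cancer cells seeded per well and incubated overnight, then exposed for 24 h to serial dilutions of compound (10 mM DMSO stock diluted in medium), with doxorubicin and DMSO controls. MTT (0.5 mg/mL) added for 2 h at 37 °C, formazan dissolved in DMSO, absorbance read at 570 nm. IC50 from triplicate assays, mean ± S.E.M.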

The subject of a further assay is WI-38. The assay is described as follows: Cytotoxicity against human WI-38 cells assessed as reduction in cell growth incubated for 24 hrs by MTT assay. The settings on record: WI-38, 24 h. Format: cell-based. The essentials:
as §2

Assay [10] concerns the target T4, Ectonucleotide pyrophosphatase/phosphodiesterase family member 1. In words: Inhibition of NPP1 (unknown origin) transfected in COS7 cells using pNP-TMP as substrate incubated for 35 mins by spectrophotometric method. Format: cell-based. The essentials:
as §1

Assay [11] deals with T3, Ectonucleotide pyrophosphatase/phosphodiesterase family member 3 (Homo sapiens). The assay is described as follows: Competitive inhibition of human NPP3 transfected in COS7 cells at 0.1 to 1 uM using pNP-TMP as substrate incubated for 35 mins by Lineweaver-Burk plot analysis. Format: cell-based. The settings on record: dose 0.1-1 µM. The essentials:
(§3)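 Kinetics with pNP-TMP at 0.0, 1.25, 2.50, 5.0, 7.5 and 10.0 mM in Tris-HCl 50 mM, MgCl2 5 mM, ZnCl2 0.1 mM, pH 9.5. Incubated at 37 °C and read over 35 min at 5-min intervals. Enzyme from transfected COS-7 membrane fractions.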

Assay [12] has as its system MCF7. The assay is described as follows: Antiproliferative activity against human MCF7 cells assessed as reduction in cell growth incubated for 24 hrs by MTT assay. Format: functional, cell-based. The settings on record: MCF7, 24 h. The essentials:
as §2

In assay [13] the target is T2, Ectonucleotide pyrophosphatase/phosphodiesterase family member 1 (Homo sapiens). In words: Non-competitive inhibition of human NPP1 transfected in COS7 cells at 0.5 to 1.5 uM using pNP-TMP as substrate incubated for 35 mins by Lineweaver-Burk plot analysis. Format: cell-based. The settings on record: dose 0.5-1.5 µM. The essentials: as §3

Active and inactive are the calls of the source. No cut-off for these calls is given here.

`Oc1ccc(-c2nn(-c3cccc(NC(=S)Nc4ccccc4)c3)cc2-c2ccncc2)cc1Cl` came in with an IC50 in [1] of 210 nM. For the same compound, the inhibition at 100 µM in the assay with MCF7 [2] stood at 35.6%.
With `O=C(NS(=O)(=O)c1ccc2ccccc2c1)n1ccc2cccnc21`, the inhibition at 10 µM in the assay on MCF7 [3] came to 1.9%; with HT-29 [4], 16.2%. The inhibition worked out at 48.6% in assay [5] and 44.1% in [6].
In the case of `Cc1ccc(S(=O)(=O)NC(=O)n2ccc3c(N(C)C)ccnc32)cc1`, the results for the inhibition at 10 µM in the assay with MCF7 [3] and with HT-29 [4] were 5.6% and 21.4%, respectively. For the same compound, the figures for the inhibition in assay [5] and in [6] were 41.5% and 45.7%, respectively.
As to `O=C(NS(=O)(=O)c1ccccc1)n1ccc2cc(Br)cnc21`, the IC50 in [7] is 8300 nM; in assay [8], 2010 nM. The inhibition at 10 µM in the assay on MCF7 [3] came to 16.8%; in the assay on HT-29 [4], 14.6%.
With `COc1cccc2c1C(=O)c1c(O)c3c(c(O)c1C2=O)C[C@@](O)(C(=O)CO)C[C@@H]3O[C@H]1C[C@H](N)[C@H](O)[C@H](C)O1` [DOXORUBICIN], the results for the IC50 in the assay on HT-29 [9] and in the assay on WI-38 were 1400 nM and 1960 nM, respectively. In addition, the inhibition at 10 µM in the assay with MCF7 [3] was 96.8%; in the assay with HT-29 [4] it was 94.3%.
Regarding `O=C(NS(=O)(=O)c1ccc(Cl)cc1)n1ccc2cccnc21`, the IC50 in [7] was found to be 10400 nM; in assay [8], 880 nM. The results for the inhibition at 10 µM with MCF7 [3] and in the assay with HT-29 [4] were 33.5% and 54.4%, respectively.
Taken in the same sequence, the figures for `O=C(NS(=O)(=O)c1ccc2ccccc2c1)n1ccc2cc(Br)cnc21` were 178000 nM, 25300 nM, 28.8% and 60.1%.
Turning to `Cc1ccc(S(=O)(=O)NC(=O)n2ccc3cccnc32)cc1`, the values for the inhibition at 10 µM in the assay with MCF7 [3] and in the assay with HT-29 [4] were 20.3% and 33.4%, respectively. The compound also yielded an inhibition in assay [5] of 47.9%. This compound also returned an IC50 in [8] of 3720 nM.
`COc1ccc(-c2nn(-c3cccc(NS(=O)(=O)c4ccc(C)cc4)c3)cc2-c2ccncc2)cc1Cl` displayed an IC50 in assay [10] of 180 nM. Moreover, the inhibition at 100 µM in the assay on MCF7 [2] was 40.3%.
For the compound `O=C(NS(=O)(=O)c1ccc2ccccc2c1)n1ccc2c(Cl)ccnc21`, the IC50 in assay [7] is 3290 nM; in assay [8], 1310 nM. Also, the results for the inhibition at 10 µM in the assay on MCF7 [3] and in the assay on HT-29 [4] were 28.6% and 58.2%, respectively.
Regarding `CN(C)c1ccnc2c1ccn2C(=O)NS(=O)(=O)c1ccccc1`, the IC50 in assay [7] was determined as 2770 nM; in [8], 550 nM. Besides, in assay [11], the inhibition result was “Active”. Moreover, the inhibition at 10 µM amounted to 26.9% in the assay on MCF7 [3] and 17.6% with HT-29 [4].
As to `O=C(NS(=O)(=O)c1ccccc1)n1ccc2c(Cl)ccnc21`, the IC50 in [7] came out at 1080 nM; in assay [8], 26100 nM. For the same compound, the inhibition at 10 µM with MCF7 [3] was found to be 3.32%; with HT-29 [4], 47.6%.
`O=C(NS(=O)(=O)c1cccc([N+](=O)[O-])c1)n1ccc2cc(Br)cnc21`: the IC50 in [7] is 1150 nM; in [8], 2130 nM. The inhibition at 10 µM in the assay with MCF7 [3] was found to be 43%; in the assay with HT-29 [4], 58.5%.
For the compound `O=C(NS(=O)(=O)c1cccc([N+](=O)[O-])c1)n1ccc2cccnc21`, the IC50 is 800 nM in assay [7], 4700 nM in the assay on MCF7 [12], above 20000 nM with WI-38 and 1170 nM in [8]. The results for the inhibition at 10 µM in the assay with MCF7 [3] and in the assay with HT-29 [4] were 70.7% and 18.9%, respectively. Moreover, the inhibition entry in assay [13] was “Active”.
For `O=C(NS(=O)(=O)c1ccccc1)n1ccc2cccnc21`, in assay [7], the IC50 was 4500 nM. Further, the inhibition at 10 µM with MCF7 [3] was 18.9%; in the assay with HT-29 [4], 23.6%. Further, the inhibition in assay [6] is 37.5%.

One may read the IC50 as the point on the concentration scale where inhibition reaches its midpoint. As a reminder, the inhibition is how much of the control response was suppressed.

The values above are taken from ChEMBL document CHEMBL4814002, “Synthesis, biological evaluation, and docking studies of novel pyrrolo[2,3-b]pyridine derivatives as both ectonucleotide pyrophosphatase/phosphodiesterase inhibitors and antiproliferative agents” (Eur J Med Chem, 2021).
